Screening data: PubChem BioAssay, several laboratories
Compounds with a hit are over-represented: about 2.3% of the library has one in this group of screens.
TRPC4 act = opens the mouse TRPC4 cation channel; HEK293 TRPC4beta/mu-opioid, Fluo4 calcium fluorescence; stronger effect = higher value; B-score at 10 µM; 0.49% of 310,000 active;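 active = B-score above 5 SD of library B-scores, and initial fluorescence ratio not above library mean plus 5 SD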;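 note: positive B-score marks a calcium rise read as TRPC4 activation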
Target sequence (Q9QUQ5 whole entry, looked up): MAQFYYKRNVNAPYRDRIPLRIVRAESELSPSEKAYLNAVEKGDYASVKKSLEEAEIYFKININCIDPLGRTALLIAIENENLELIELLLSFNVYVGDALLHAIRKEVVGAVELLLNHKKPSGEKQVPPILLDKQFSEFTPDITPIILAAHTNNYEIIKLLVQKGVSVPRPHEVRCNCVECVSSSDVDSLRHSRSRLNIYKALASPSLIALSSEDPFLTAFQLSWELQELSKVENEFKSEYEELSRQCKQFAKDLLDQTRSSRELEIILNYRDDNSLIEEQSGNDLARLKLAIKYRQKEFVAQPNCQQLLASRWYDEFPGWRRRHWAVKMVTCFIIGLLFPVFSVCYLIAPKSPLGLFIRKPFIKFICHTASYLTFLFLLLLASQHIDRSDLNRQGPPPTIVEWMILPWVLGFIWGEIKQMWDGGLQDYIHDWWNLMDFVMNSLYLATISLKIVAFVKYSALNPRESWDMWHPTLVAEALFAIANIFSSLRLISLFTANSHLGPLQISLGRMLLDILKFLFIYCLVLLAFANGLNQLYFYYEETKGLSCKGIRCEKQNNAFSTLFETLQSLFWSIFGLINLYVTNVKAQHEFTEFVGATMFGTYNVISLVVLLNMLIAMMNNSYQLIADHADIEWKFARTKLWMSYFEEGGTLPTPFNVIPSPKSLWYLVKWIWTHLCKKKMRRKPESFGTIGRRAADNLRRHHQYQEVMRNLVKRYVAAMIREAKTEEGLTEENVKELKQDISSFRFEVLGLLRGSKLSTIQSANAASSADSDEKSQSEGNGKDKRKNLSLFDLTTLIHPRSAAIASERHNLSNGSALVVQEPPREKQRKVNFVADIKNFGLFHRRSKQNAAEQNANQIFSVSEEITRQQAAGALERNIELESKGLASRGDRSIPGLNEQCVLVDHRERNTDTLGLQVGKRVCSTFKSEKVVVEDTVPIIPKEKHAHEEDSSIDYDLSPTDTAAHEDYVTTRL
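Technique: kinetic Fluo4 calcium fluorescence; Test system: TRPC4beta and mu-opioid receptor HEK293 stable cells; Measure: B-scored integrated calcium fluorescence ratio; Benchmarks: low control buffer alone, high control maximal DAMGO; Schedule: 45 min room-temperature Fluo4 loading, 110 s read.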
TRPC6 act = mouse TRPC6 channel activation; HEK293-TRPC6 membrane potential dye fluorescence; stronger effect = higher value; B-score at 10 µM; Q61143; 0.13% of 310,000 active;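 active = B-score of the integrated fluorescence ratio above library mean plus 3 SD, and starting fluorescence ratio within library mean plus 5 SD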;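 note: higher score means more depolarization so channel activation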
FID counter = counter-screen for HCV NS3 helicase inhibitors: DNA intercalator displacement; DNA fluorescent intercalator displacement, fluorescence; inhibition, % at 7.9 µM; 0.17% of 290,000 active; in the data active = inhibition above about 37%;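 note: higher means more ethidium bromide displaced from hairpin DNA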
TRPC6 inhibitor = mouse TRPC6 channel inhibition; Q61143; HEK293-TRPC6, membrane potential dye, ACh-evoked depolarization; stronger effect = lower value; B-score at 10 µM; 1.1% of 310,000 active;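 active = B-score under library mean minus 3 SD, initial fluorescence not abnormally high, positive integrated signal ratio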;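 note: B-score derived from integrated fluorescence ratio over the kinetic read; more negative B-score means stronger inhibition of depolarization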
TRPC4 block = inhibitors of mouse TRPC4 channel. HEK293 TRPC4beta/mu-opioid, DAMGO-evoked Fluo4 calcium flux; stronger effect = lower value. B-score at 10 µM. 0.39% of 300,000 active;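 active = B-score over 3 SD under the library average, no early fluorescence shift, positive overall ratio signal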
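Assay system – HEK293 line stably carrying TRPC4beta and mu-opioid receptor · Doses – single dose · Detection – Fluo4 calcium-dye fluorescence, kinetic read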
TRPC4 potent = allosteric potentiators of mouse TRPC4 channel | Q9QUQ5 | HEK293 TRPC4beta/mu-opioid, DAMGO EC20, Fluo-4 Ca2+ flux; stronger effect = higher value | B-score at 10 µM | 0.42% of 310,000 active | AID 2227;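 active = B-score of calcium response area above 5 SD of library B-scores, with initial fluorescence ratio within 5 SD of library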
TRPC4 sel inh 2 = second check of whether TRPC6 inhibitors also affect mouse TRPC4 | shares compounds with TRPC6 inhibitor | HEK293 TRPC4/MOR, membrane potential dye fluorescence; channel activated by saturating DAMGO dose | inhibition, % at 10 µM | 42% of 920 active | AID 2776;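 active = compounds whose fluorescence signal differed from control wells by over 3 SD, either direction, in both duplicate plates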
TRPC4 spec = tests whether TRPC6 inhibitors also affect mouse TRPC4 | shares compounds with TRPC6 inhibitor | HEK293 TRPC4/mu-opioid, membrane potential fluorescence | 61% of 920 active | activity change, negative = inhibition, % at 10 µM | AID 2777;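 active = rise or fall in signal beyond 3 SD of buffer-only wells in both replicate plates, either sign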;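 note: integrated kinetic ratio of fluorescence range over baseline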
HEK293 MPD ctr 2-1 = parental HEK293 nonspecific activity of TRPC6 inhibitors, second screen | shares compounds with TRPC6 inhibitor | parental HEK293 membrane potential dye fluorescence; maximal acetylcholine challenge after compound addition | signal change vs control, % at 10 µM | 31% of 920 active;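 active = membrane potential signal moving either way by over 3 SD of the maximum-effect control, in both duplicate plates, meaning non-specific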
HEK293 MPD ctr-1 = checks TRPC6 inhibitor effects in parental HEK293 cells; membrane potential signal change, % at 10 µM; parental HEK293 membrane potential dye fluorescence; 60% of 920 active; shares compounds with TRPC6 inhibitor; AID 2780;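 active = membrane potential signal shifting up or down by more than 3 SD of buffer-only wells, on both duplicate plates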
HEK293 MPD ctr-2 = counter-screen for TRPC6 modulators: effect in parental HEK293 cells; shares compounds with TRPC6 inhibitor; 51% of 2,400 active; membrane potential dye fluorescence; membrane potential signal change, % at 10 µM;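 active = membrane potential signal moves up or down beyond 5 SD from buffer-only wells, on both duplicate plates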
HEK293 MPD ctr 2-2 = parental HEK293 nonspecific activity of TRPC6 modulators, second screen. shares compounds with TRPC6 inhibitor. membrane potential dye fluorescence; after compound, maximal acetylcholine stimulation. inhibition, % at 10 µM. 14% of 2,400 active;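 active = membrane potential signal drops by more than 5 SD from the mean control signal, in both duplicate plates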
TRPC4/MOR mod = selectivity of TRPC6 modulators against mouse TRPC4; shares compounds with TRPC6 inhibitor; HEK293 TRPC4/mu-opioid, membrane potential fluorescence; percent change from control (negative = decrease, positive = increase), % at 10 µM; 69% of 2,400 active; AID 488927;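 active = membrane potential signal moved up or down beyond 5 SD of buffer control wells, in both duplicate plates, actives on both sides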
TRPC4/MOR inh 2 = second check of whether TRPC6 modulators also affect mouse TRPC4. shares compounds with TRPC6 inhibitor. HEK293 TRPC4/mu-opioid, membrane potential dye fluorescence; stimulated with maximal-effect DAMGO. 55% of 2,400 active. inhibition, % at 10 µM;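 active = drop in membrane potential signal beyond 5 SD of the control wells in both duplicate plates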;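 note: TRPC4 counter screen for TRPC6 hits run under conditions tuned for TRPC6 not TRPC4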
TRPC6 block conf = confirmation of mouse TRPC6 inhibitors; 43% of 3,300 active; inhibition, % at 10 µM; AID 488960; shares compounds with TRPC6 inhibitor; HEK293-TRPC6, membrane potential dye, ACh-evoked depolarization;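 active = fluorescence ratio falls more than 5 SD below the full-stimulation control mean, in both duplicate runs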;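 note: integrated fluorescence ratio of peak minus minimum over baseline after agonist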
TRPC6 act confirm = mouse TRPC6 activator confirmation; shares compounds with TRPC6 inhibitor; HEK293-TRPC6 membrane potential dye fluorescence, FDSS; activation, % at 10 µM; 11% of 2,800 active; AID 488961;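 active = ratio signal rise beyond 5 SD above unstimulated control wells' mean, seen in both duplicate runs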
Large screens that a line does not name were inactive (follow-up assays come after a bar, where shown).

CCNC(=S)N(CCCN(C)C)Cc1cc2cc3c(cc2[nH]c1=O)OCCO3	none
CCCn1c2ccccc2c2cnn(CC(=O)NCCCN3CCCCC3)c(=O)c21	none
COC(=O)c1ccccc1NC(=S)NC(=O)COc1ccccc1	none
Nc1ncn([C@@H]2O[C@H](CO)[C@@H](O)[C@H]2O)c(=O)n1	none (no result: FID counter)
Cc1oc(-c2ccc(Cl)cc2)nc1CN1CCC(C(=O)N2CCN(Cc3ccccc3)CC2)CC1	TRPC6 act 12 | HEK293 MPD ctr-2 226% | HEK293 MPD ctr 2-2 inactive | TRPC4/MOR mod 40% | TRPC4/MOR inh 2 68% | TRPC6 block conf inactive | TRPC6 act confirm 129%
Cc1cc(C(=O)NCCc2ccc(S(N)(=O)=O)cc2)c(C)o1	none
O=C1c2ccccc2-c2onc3c(N4CCN(CCO)CC4)cc(N4CCN(C(=O)c5ccco5)CC4)c1c23	TRPC6 inhibitor -7 | TRPC4 sel inh 2 inactive | TRPC4 spec -47% | HEK293 MPD ctr 2-1 inactive | HEK293 MPD ctr-1 -608% | TRPC6 block conf inactive | TRPC6 act confirm inactive
Brc1ccc(-c2c[n+]3c(n2-c2ccccc2)SCC3)cc1	TRPC6 inhibitor -7.24 | TRPC4 sel inh 2 inactive | TRPC4 spec -14.9% | HEK293 MPD ctr 2-1 -20.5% | HEK293 MPD ctr-1 -228.5% | TRPC6 block conf inactive | TRPC6 act confirm inactive
Cc1ccc2c(c1)N(C(=O)CCC(=O)NCCN1CCOCC1)CCO2	none
CN1CCN(C(CNC(=O)C(=O)Nc2ccc3c(c2)OCO3)c2ccc(F)cc2)CC1 (configuration not stated)	TRPC6 inhibitor -6 (no result: FID counter) | HEK293 MPD ctr-2 100% | HEK293 MPD ctr 2-2 inactive | TRPC4/MOR mod 12% | TRPC4/MOR inh 2 inactive | TRPC6 block conf 39% | TRPC6 act confirm inactive
CC(=O)COc1c(-c2ccco2)oc2ccccc2c1=O	none
COc1ccc(N2Cc3ccc(C(=O)N/N=C\c4ccc(O)cc4O)cc3C2)cc1	none
CCOC(=O)N1CCN(C(=O)c2ccc(-n3c(=S)[nH]c4ccccc4c3=O)cc2)CC1	none
O=C(NC(=S)NC1CCSC1=O)c1cccs1 (configuration not stated)	TRPC6 inhibitor -6.4 | HEK293 MPD ctr-2 inactive | HEK293 MPD ctr 2-2 inactive | TRPC4/MOR mod inactive | TRPC4/MOR inh 2 inactive | TRPC6 block conf inactive | TRPC6 act confirm inactive
Cc1cccc(C(=O)NN2C(=O)C3C(c4ccccc4)C=CC(c4ccccc4)C3C2=O)c1 (configuration not stated)	TRPC6 inhibitor -5 | HEK293 MPD ctr-2 inactive | HEK293 MPD ctr 2-2 inactive | TRPC4/MOR mod inactive | TRPC4/MOR inh 2 inactive | TRPC6 block conf inactive | TRPC6 act confirm inactive
CCOc1ccc(/C(O)=C2/C(=O)C(=O)N(CCCN3CCOCC3)C2c2ccc(F)cc2)cc1C (configuration not stated)	none
CCCCn1c(N)c(N(CCOC)C(=O)CCS(=O)(=O)c2ccc(Cl)cc2)c(=O)[nH]c1=O	none (no result: FID counter)
CN(C)c1cc(N/N=C/c2ccccc2C(F)(F)F)nc(N(C)C)n1	TRPC6 inhibitor -5.1 | HEK293 MPD ctr-2 inactive | HEK293 MPD ctr 2-2 inactive | TRPC4/MOR mod inactive | TRPC4/MOR inh 2 inactive | TRPC6 block conf inactive | TRPC6 act confirm inactive
CC1CN(S(=O)(=O)c2ccc(C(=O)N(CCCN(C)C)c3nc4cc5c(cc4s3)OCCO5)cc2)CC(C)O1 (configuration not stated)	none (no result: FID counter)
CC(C)CC1CCCCC1OC(=O)C[N+]1(C)CCCCC1 (configuration not stated)	TRPC6 inhibitor -8.67 | TRPC4 sel inh 2 inactive | TRPC4 spec inactive | HEK293 MPD ctr 2-1 15.5% | HEK293 MPD ctr-1 inactive | TRPC6 block conf 87.1% | TRPC6 act confirm inactive
CNC(=O)c1c(NC(=O)c2ccc(N3C(=O)CCC3=O)cc2)sc2c1CCC(C)C2 (configuration not stated)	none
CC(=O)c1cccc(NC(=O)CCCCCn2nnc3ccccc3c2=O)c1	none
O=C(COC(=O)c1ccccc1C(=O)N1CCN(c2ccccc2)CC1)Nc1ccccc1	none
COc1cc2c(cc1OC)C(C)N(C(=O)[C@@H](NC(=O)c1ccccc1)C(C)C)CC2 (some centres not stated)	none
COc1ccc(-n2cc(CNC3CCC(O)CC3)c(-c3cccc(F)c3)n2)cc1 (configuration not stated)	TRPC6 inhibitor -8.29 | TRPC4 sel inh 2 inactive | TRPC4 spec inactive | HEK293 MPD ctr 2-1 inactive | HEK293 MPD ctr-1 inactive | TRPC6 block conf inactive | TRPC6 act confirm inactive
CCOC(=O)c1sc2ncnc(N3CCN(CC)CC3)c2c1C	TRPC6 inhibitor -5.5 | HEK293 MPD ctr-2 -128% | HEK293 MPD ctr 2-2 inactive | TRPC4/MOR mod -21% | TRPC4/MOR inh 2 41% | TRPC6 block conf inactive | TRPC6 act confirm inactive
Cc1cc(N2CCN(C(=O)Nc3ccccc3C#N)CC2)c2ccccc2n1	TRPC6 inhibitor -6.7 | HEK293 MPD ctr-2 -230% | HEK293 MPD ctr 2-2 inactive | TRPC4/MOR mod -40% | TRPC4/MOR inh 2 44% | TRPC6 block conf 42% | TRPC6 act confirm inactive
O=C(CSc1nn(-c2ccccc2)c(=S)s1)Nn1cnnc1	none
